Assay [1] relates to Vero. As to the kind of experiment: (§1) Compound was tested for antiviral activity against Herpes simplex virus-1 (Strain F) in vero cells by plaque reduction assay. Particulars: Chlorocebus sabaeus, read-out: ED50 (the source's name). Format: functional. On the technique in general: In a plaque reduction assay, fewer plaques than in the control indicate reduced infectivity or spread.

The test system of assay [2] is Vero. As to the kind of experiment: (§2) Compound was tested for antiviral activity against Herpes simplex virus-2 (Strain G) in vero cells by plaque reduction assay. Format: functional. Particulars: Chlorocebus sabaeus, read-out: ED50 (the source's name).
The subject of assay [3] is Vero. The description is as §1. Type of assay: functional, Chlorocebus sabaeus.
In assay [4] the test system is Vero. Described as §2. Format: functional, Chlorocebus sabaeus.
Assay [5] in a line: Theuraptic Index: ratio of ID 50 / ED 90 of compound against HSV 1. Type of assay: functional. The essentials:
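Index computed as cytotoxic ID50 over antiviral ED90. Antiviral activity was measured against HSV-1 (strain F) by plaque-reduction assay in Vero cells. Cytotoxicity was measured in rapidly dividing Vero cells.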

Assay [6] is described as follows: Theuraptic Index: ratio of ID 50 / ED 90 of compound against HSV 2. Format: functional. The procedure, abridged: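 Index computed as cytotoxic ID50 over antiviral ED90. Antiviral activity was measured against HSV-2 (strain G) by plaque-reduction assay in Vero cells. Cytotoxicity was measured in rapidly dividing Vero cells.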

For the compound `CCC(C)c1cn([C@@H]2O[C@H](CO)[C@@H](O)[C@@H]2F)c(=O)[nH]c1=O` (some centres undefined), the EC50 was 15.6 µM in the assay on Vero [1] and greater than 400 µM in the assay on Vero [2]. Further, the ED90 with Vero [3] was 305 µM; in the assay on Vero [4] it was greater than 400 µM.

For `Cc1cn([C@@H]2O[C@H](CO)[C@@H](O)[C@@H]2F)c(=O)[nH]c1=O` [5-METHYL-2'-FLUOROARAURACIL], the EC50 in the assay on Vero [1] worked out at 0.018 µM; with Vero [2], 0.023 µM. Moreover, the ED90 is 0.047 µM in the assay with Vero [3] and 0.09 µM in the assay on Vero [4]. The TI was found to be 59 in assay [5] and 31 in assay [6].

As for `CCCc1cn([C@@H]2O[C@H](CO)[C@@H](O)[C@@H]2F)c(=O)[nH]c1=O`, the EC50 in the assay with Vero [1] was found to be 0.48 µM; with Vero [2] it was 0.9 µM. In addition, the ED90 worked out at 4.27 µM with Vero [3] and 7.58 µM with Vero [4]. Besides, the TI in assay [5] was 551; in assay [6], 310.

As for `CC(C)c1cn([C@@H]2O[C@H](CO)[C@@H](O)[C@@H]2F)c(=O)[nH]c1=O`, the EC50 in the assay with Vero [1] turned out to be 1 µM; in the assay on Vero [2], 13 µM. The ED90 in the assay with Vero [3] was determined as 8.7 µM; with Vero [4], 72.3 µM. The TI is greater than 92 in assay [5] and greater than 11 in assay [6].

For `CCCCc1cn([C@@H]2O[C@H](CO)[C@@H](O)[C@@H]2F)c(=O)[nH]c1=O`, the values for the EC50 with Vero [1] and in the assay with Vero [2] were 11.1 µM and 15.9 µM, respectively. For the same compound, the ED90 in the assay on Vero [3] amounted to 76 µM; in the assay on Vero [4], 40.3 µM. The results for the TI in assay [5] and in assay [6] were greater than 11 and greater than 20, respectively.

With `CCc1cn([C@@H]2O[C@H](CO)[C@@H](O)[C@@H]2F)c(=O)[nH]c1=O`, the EC50 in the assay on Vero [1] is 0.024 µM; in the assay on Vero [2], 0.24 µM. In addition, the ED90 is 0.26 µM in the assay on Vero [3] and 0.96 µM in the assay with Vero [4]. In addition, the TI stood at 6540 in assay [5] and 1770 in assay [6].

Turning to `C=CCc1cn([C@@H]2O[C@H](CO)[C@@H](O)[C@@H]2F)c(=O)[nH]c1=O`, the EC50 amounted to 3.3 µM in the assay on Vero [1] and 6 µM in the assay on Vero [2]. For the same compound, the figures for the ED90 in the assay with Vero [3] and in the assay on Vero [4] were 21.3 µM and 29.7 µM, respectively. For the same compound, the TI in assay [5] worked out at 73; in assay [6] it was 52.

In the case of `CC(C)Cc1cn([C@@H]2O[C@H](CO)[C@@H](O)[C@@H]2F)c(=O)[nH]c1=O`, the EC50 in the assay on Vero [1] came out at 28.7 µM; with Vero [2], 113 µM. Besides, the ED90 in the assay with Vero [3] came to 92.7 µM; with Vero [4], 422 µM.

The record behind these values is ChEMBL document CHEMBL1123204, “Nucleosides. 136. Synthesis and antiviral effects of several 1-(2-deoxy-2-fluoro-beta-D-arabinofuranosyl)-5-alkyluracils. Some structure-activity relationships” (J Med Chem, 1986).
